Measured values of several laboratories.
Compare with care: the assays were run in different laboratories. pKi: −log10 of the molar value.
Target: Delta-type opioid receptor (Oprd1, Rattus norvegicus, UniProt P33533)
Notes: cell membranes

Cc1cc(O)cc(C)c1C[C@H](N)C(=O)N[C@@H]1CCN(S(C)(=O)=O)c2ccc(CN3CCc4ccccc4C3)cc21
Kb (GTPγS binding, antagonist): 0.85 nM

Cc1cccc(Cc2ccc3c(c2)CN(C(=O)[C@@H](N)Cc2c(C)cc(O)cc2C)CC3)c1
pKi (ligand displacement, radioligand): 8.52

NC(N)=Nc1ccc2[nH]c3c(c2c1)C[C@@]1(O)[C@H]2Cc4ccc(O)c5c4[C@@]1(CCN2CC1CC1)[C@H]3O5
pKi (ligand displacement, radioligand): 8.54

Cc1cc(C)c(C[C@H](NC(=O)[C@@H](CCCNC(=N)N)NC(=O)[C@@H](N)Cc2c(C)cc(O)cc2C)C(=O)N[C@@H](CCCCN)C(N)=O)c(C)c1
pKi (ligand displacement, radioligand): 6.48

Cc1cc(O)cc(C)c1C[C@H](C)C(=O)N[C@@H]1CCCCC[C@@H](C(N)=O)NC(=O)[C@H](Cc2ccccc2)NC(=O)[C@H](Cc2ccccc2)NC1=O
pKi (ligand displacement, radioligand): 7.73

Cc1cc(O)cc(C)c1C[C@H](N)C(=O)N1CCc2ccc(Cc3ccccc3N)cc2C1
pKi (ligand displacement, radioligand): 8.05

N=C(N)NCCC[C@H]1NC(=O)[C@H](Cc2ccc(O)cc2)NC(=O)[C@H](CCCCN)NC(=O)[C@H](Cc2ccccc2)NC1=O
pKi (ligand displacement, radioligand): 7.19

Cc1cc(O)cc(C)c1C[C@H](N)C(=O)N[C@H](CCCNC(=N)N)C(=O)N[C@@H](Cc1c(C)cccc1C(C)C)C(=O)N[C@@H](CCCCN)C(N)=O
pKi (ligand displacement, radioligand): 7.11

Cc1cc(O)cc(C)c1C[C@H](N)C(=O)N1CCc2ccc(Cc3cccc([N+](=O)[O-])c3)cc2C1
pKi (ligand displacement, radioligand): 8.60

Cc1cc(O)cc(C)c1C[C@H](N)C(=O)N[C@@H]1CCN(C(=O)c2ccccc2)c2ccc(Cc3ccc4ccccc4c3)cc21
Kb (GTPγS binding, antagonist): 15 nM

Cc1cc(O)cc(C)c1C[C@H](N)C(=O)N1CCc2ccc(Cc3cccc(N)c3)cc2C1
pKi (ligand displacement, radioligand): 8.26

Cc1cccc(C)c1C[C@H](NC(=O)[C@@H](CCCNC(=N)N)NC(=O)[C@@H](N)Cc1c(C)cc(O)cc1C)C(=O)N[C@@H](CCCCN)C(N)=O
pKi (ligand displacement, radioligand): 6.98

Cc1cc(O)cc(C)c1C[C@H](C)C(=O)N[C@@H]1C/C=C\CC[C@@H](C(N)=O)NC(=O)[C@H](Cc2ccccc2)NC(=O)[C@H](Cc2ccccc2)NC1=O
pKi (ligand displacement, radioligand): 8.12
